Screening data deposited in PubChem by several laboratories.
STAT3 inh = reduces IL-6 driven STAT3 reporter signal; U3A cells, IL-6 STAT3-luciferase reporter, luminescence; host cell line lacks STAT1; inhibition, % at 5.5 µM; 0.89% of 190,000 active;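 active means inhibition above the mean inhibition across all screened compounds plus 3 SD, cut at about 44% in these data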;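 further: 0% = DMSO only wells and 100% = 100 µM nifuroxazide control wells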
APP 5'UTR act = activates APP 5'UTR luciferase reporter; SH-SY5Y APP 5'UTR luciferase reporter, luminescence; zero percent = DMSO vehicle wells; 1% of 190,000 active; activation, % at 2 µM; AID 1276;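 active means activation above a set limit, based on mean plus 3 SD of controls, cut at about 140% in these data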
STAT1 inh = reduces IFN-gamma driven STAT1 reporter signal; NIH 3T3 STAT1-luciferase reporter, luminescence; 0.35% of 200,000 active; AID 920; inhibition, % at 5.5 µM;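 active means inhibition above a set limit, the mean inhibition across all tested compounds plus 3 SD, cut at about 34% in these data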;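 further: 0% = IFN-gamma with DMSO and 100% = IFN-gamma with 300 µM nifuroxazide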
NF-kB expr up = compounds increasing NF-kB expression in human neuronal cells | NF-kB reporter expression; active compounds read high | fold change at 12.5 µM | 1.6% of 190,000 active | AID 1239; in the data active means fold change above about 3.3
STAT3 activator = increases IL-6 driven STAT3 reporter signal. 0.91% of 190,000 active. U3A cells, IL-6 STAT3-luciferase reporter, luminescence; 100% = signal with IL-6 EC80 alone. activation (% of control), % at 5.6 µM;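 active means activation above the screen-wide mean of compound activation plus 3 SD, cut at about 130% in these data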;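 further: 0% = background luminescence of wells with medium and substrate only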
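Test system: STAT3-luciferase reporter U3A cells; Detection: reporter luminescence signal; Times: 1 h compound pre-exposure, 6 h IL-6 stimulation, 37 °C; Benchmarks: IL-6-only high control; Also added: IL-6 stimulus at 33 ng/mL final.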
STAT1 activator = activators of IFN-gamma induced STAT1 signaling. NIH 3T3 STAT1-luciferase reporter, luminescence; 100% = IFN-gamma alone, no compound. 2.6% of 200,000 active. activation (% of control), % at 5.5 µM;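 active means activation above the screen-wide mean activation plus 3 SD, cut at about 130% in these data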;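 further: raw ratio to IFN-gamma control signal so 100% means no change and 0% no light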
The depositor's hits bear a star; . = not tested or not shown. Shown are actives, neighbours in structure and some others; about 4.9% of the full set was active somewhere.

SMILES	STAT3 inh	APP 5'UTR act	STAT1 inh	NF-kB expr up	STAT3 activator	STAT1 activator
CC(C)(C)C(=O)Cn1c(=O)n(-c2ccc(F)cc2F)c(=O)c2sccc21	2	25	3	1.2	100	96
O=C(Cc1csc(Nc2nc(=S)[nH]c3ccccc23)n1)NCc1cccc(Cl)c1	-14	18	1	1.1	122	99
O=C(Nc1ccc(N2CCCCC2)cc1)c1ccccn1	110*	-41	96*	0.43	9	11
CN(C)C(=O)c1ccc(COc2ccccc2Br)o1	7	76	-33	2.2	95	132*
Cn1c(=O)n(C)c2cc(NS(=O)(=O)c3ccc(C(C)(C)C)cc3)ccc21	33	0	15	0.71	75	85
Clc1ccc(CSc2ccc(-c3ccco3)nn2)cc1	7	5	-25	1.9	97	122
CC(N1CCOC1=O)S(=O)(=O)c1ccccc1 (configuration not stated)	2	12	2	1	103	98
CCCC(=O)Nc1ccc(Cl)c(NC(=S)NC(=O)c2ccco2)c1	25	-8	6	1.2	78	94
O=C(O)C(=O)/C(=C\c1cccc(Cl)c1)c1ccc2ccccc2n1	-31	46	-39	1.3	129	137*
Nc1nc2nc(-c3ccccc3)cc(=O)n2[nH]1	-9	-3	-6	1	108	105
O=C(NCc1ccc(F)cc1)c1cc(-c2ccco2)on1	1	19	-10	1.4	101	105
CCCOc1cccc(C(=O)Nc2ccc(Br)cc2F)c1	-8	128	-39	2.5	108	136*
Oc1ccccc1-c1cc(-c2ccccc2Cl)[nH]n1	11	231*	-8	8.7*	93	108
Cc1ccccc1NC(=O)N1CCN(S(=O)(=O)c2ccccc2)CC1	2	-2	0	1.1	102	99
Cc1cc(S(=O)(=O)N2CCCC(C(=O)Nc3ccc(C(=O)O)cc3)C2)ccc1Cl (configuration not stated)	6	-1	-1	1.2	100	100
O=C(C1CC1)N1CCN(c2nc3ccccc3s2)CC1	12	94	-34	2.2	90	131*
Clc1ccc(Nc2nc(-c3ccncc3)cs2)cc1	-23	2	-42	.	123	137*
Cc1cccc(/C=N/Nc2nncc3ccccc23)c1	84*	208*	52*	1.1	32	51
Nc1cc(-c2ccc(Br)cc2)[nH]n1	-9	15	-5	1	111	104
O=C(O)c1cc(N/N=C/c2cccs2)ccc1Cl	-30	152*	-12	1.9	130	108
CC1CN(c2ccccc2)CCN1Cc1nc(Cc2ccccc2)no1 (configuration not stated)	3	-4	4	0.93	100	94
Cc1cc(C(=O)COC(=O)C2COc3ccccc3O2)c(C)n1CC1CCCO1 (configuration not stated)	6	12	1	1.3	100	99
CCN1CCN(c2ccc(NC(=O)c3ccc(F)cc3)cc2Cl)CC1	8	27	-17	1.6	99	113
O=C(Nc1nnc(-c2ccco2)s1)C1CC1	12	16	-28	2	92	125
O=C(NCCc1ccccc1)c1noc2c1CCCCC2	1	100	-44	3.8*	103	140*
SMILES	STAT3 inh	APP 5'UTR act	STAT1 inh	NF-kB expr up	STAT3 activator	STAT1 activator
CCOC(=O)c1cc(CC)sc1NC(=O)c1ccc([N+](=O)[O-])c(N2CCOCC2)c1	-7	-10	-8	1.2	109	108
Cc1cccc(/C=C\c2nc3ccccc3c(=O)[nH]2)c1	39	158*	-47	1.2	67	144*
COCCN=C1NN=C(c2cc(C)n(CC3CCCO3)c2C)CS1 (configuration not stated)	10	6	3	0.52	95	96
Cc1cc(Br)cnc1NC(=S)Nc1ccc(F)cc1F	31	22	-9	1	81	107
O=C(CCSc1ccccn1)Nc1ccc(Br)cc1	-1	65	-45	3.4*	103	140*
Cc1sc(NC(=O)c2ccc(Br)s2)c(C(N)=O)c1C	-102	108	-49	5.2*	185*	146*
Cc1nonc1C(=O)N/N=C/c1ccncc1	6	15	-45	0.9	101	140*
Fc1cccc(F)c1CSc1nc2ccccc2[nH]1	11	156*	-48	7.2*	89	145*
O=C(NCCc1ccccc1)c1nc2c(nnn2Cc2ccccc2Cl)c(=O)[nH]1	-38	14	-7	1.1	133*	106
O=C(Nc1ccc2c(c1)CCC2)c1ccc(Cl)nc1	-28	96	-71	4*	137*	163*
Cc1ccc2nc(Cc3ccc(N)cc3)[nH]c2c1	-2	160*	-35	1.5	112	131*
CN(CCc1ccccn1)C(=O)CCC1CCCN(C(=O)c2c3c(nn2C)CCCC3)C1 (configuration not stated)	10	10	2	1	96	97
Cc1ccc(NC(=O)c2ccco2)cc1C	11	105	-35	2.4	97	132*
N#C/C(=N\Nc1cccc(Cl)c1)C(=O)c1ccccc1	12	-1	7	0.62	95	94
Cc1cc(C(=O)CN2CCCCC2)c(C)n1-c1ccc(F)cc1	-15	29	-34	1.2	109	130*
O=C(Oc1ccc(-c2cnc3ccccc3n2)cc1)c1ccc(Cl)c([N+](=O)[O-])c1	10	138*	-27	1.8	98	125
CSc1nc2n(n1)C(C)C1=C(CCCC1=O)N2 (configuration not stated)	4	3	-9	1.1	103	106
Cc1ccc(-c2nnc(CCC(=O)N(C)Cc3nccs3)o2)s1	3	10	-20	2.4	100	117
Cc1ccc(CNC(=O)CCC2CCCN(Cc3c(C)nn(C(C)C)c3C)C2)o1 (configuration not stated)	-1	7	-5	0.99	106	104
O=C(Nc1ccccc1O)c1ccc(NS(=O)(=O)c2cccc3cccnc23)cc1	.	47	6	12*	.	94
Cc1ccccc1C(=O)NNC(=O)c1ccoc1C	0	9	5	1.3	101	96
COc1ccc(C2(CNC(=O)c3ccccc3[N+](=O)[O-])CCOCC2)cc1	7	5	-7	1.2	96	107
CCCc1nc2oc3cc(OC)ccc3c(=O)c2c(=O)n1Cc1ccco1	21	-7	-2	1.4	87	102
Cn1ncc(Cl)c1C(=O)Nc1nc2ccc(Cl)cc2s1	-19	99	-56	2.4	121	150*
CNc1ncc(Cc2ccccc2)s1	2	7	-3	1.4	102	102
CCN(CC)c1ccc(NC(=O)c2ccc(=O)[nH]c2)cc1S(=O)(=O)Nc1ccccc1OC	0	-8	-3	1.1	102	102
O=C(/C=C/c1ccccc1)N1CCC(c2ccccc2)C1 (configuration not stated)	-3	141*	-42	4.4*	105	137*
